The record followed here is ChEMBL document CHEMBL1144568, “Synthesis of novel potent hepatitis C virus NS3 protease inhibitors: discovery of 4-hydroxy-cyclopent-2-ene-1,2-dicarboxylic acid as a N-acyl-L-hydroxyproline bioisostere” (Bioorg Med Chem, 2007).

Where only a bound is given, the exact number is not on record here.

A short description of this test: Inhibition of full length HCV NS3/4A protease. Further details: species or system Hepacivirus hominis. The procedure, abridged:
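30 min room-temperature preincubation with inhibitor, then FRET substrate RET S1 at 2 µM final. Activity followed continuously 20 min (ex 355/em 500 nm); IC50 by non-linear fit, Ki derived from IC50.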

One may read the Ki as a dissociation constant, usually derived from enzyme kinetics or from competition with a known ligand. Read a high Ki as lower affinity. With `C=C[C@@H]1C[C@]1(NC(=O)[C@@H]1C[C@@H](Oc2cc(-c3ccccc3)nc3cc(OC)ccc23)C=C1C(=O)N[C@H](C(=O)N[C@H](C(=O)NC)C1CCCCC1)C(C)(C)C)C(=O)O`, the Ki was determined as 0.0013 µM.
Then `C=C[C@@H]1C[C@]1(NC(=O)C1CC(Oc2cc(-c3ccccc3)nc3cc(OC)ccc23)C=C1C(=O)N[C@H](C(=O)N[C@H](C(=O)NC)C1CCCCC1)C(C)(C)C)C(=O)OC(C)(C)C` (some centres undefined), with greater than 2 µM; and `CC[C@H](NC(=O)[C@@H]1C[C@@H](Oc2cc(-c3ccccc3)nc3cc(OC)ccc23)C=C1C(=O)N[C@@H](C(=O)N[C@@H](C(=O)OC)C1CCCCC1)C(C)C)C(=O)O`, with greater than 2 µM; and `C=C[C@@H]1C[C@]1(NC(=O)[C@@H]1C[C@@H](Oc2cc(-c3ccccc3)nc3cc(OC)ccc23)C=C1C(=O)N[C@H](C(=O)N[C@H](C(=O)OC)C1CCCCC1)C(C)(C)C)C(=O)O`, with 0.0011 µM.
In turn, `C=C[C@@H]1C[C@]1(NC(=O)[C@H]1C[C@H](Oc2cc(-c3ccccc3)nc3cc(OC)ccc23)C=C1C(=O)N[C@H](C(=O)N[C@H](C(=O)OC)C1CCCCC1)C(C)(C)C)C(=O)O` returned a Ki of 0.108 µM.
With `C=C[C@@H]1C[C@]1(NC(=O)C1CC(Oc2cc(-c3ccccc3)nc3cc(OC)ccc23)C=C1C(=O)N[C@H](C(=O)N(C)[C@H](C(=O)NC)C1CCCCC1)C(C)(C)C)C(=O)O` (some centres undefined), the Ki is greater than 5 µM.
Then `CCC[C@H](NC(=O)[C@H]1C[C@H](Oc2cc(-c3ccccc3)nc3cc(OC)ccc23)C=C1C(=O)N[C@H](C(=O)N[C@H](C(=O)OC)C1CCCCC1)C(C)C)C(=O)O`, with 2.56 µM; and `CC[C@H](NC(=O)C1CC(Oc2cc(-c3ccccc3)nc3cc(OC)ccc23)C=C1C(=O)N[C@H](C(=O)OC)C(C)C)C(=O)O` (some centres undefined), with greater than 2 µM.
For `CCC[C@H](NC(=O)[C@@H]1C[C@@H](Oc2cc(-c3ccccc3)nc3cc(OC)ccc23)C=C1C(=O)N[C@H](C(=O)N[C@H](C(=O)OC)C1CCCCC1)C(C)(C)C)C(=O)O`, the Ki turned out to be 0.03 µM.
As for `CC[C@H](NC(=O)C1CC(Oc2cc(-c3ccccc3)nc3cc(OC)ccc23)C=C1C(=O)N[C@H](C(=O)N[C@H](C(=O)OC)C1CCCCC1)C(C)(C)C)C(=O)O` (some centres undefined), the figure is 0.503 µM; as for `CCC[C@H](NC(=O)[C@H]1C[C@H](Oc2cc(-c3ccccc3)nc3cc(OC)ccc23)C=C1C(=O)N[C@H](C(=O)N[C@H](C(=O)OC)C1CCCCC1)C(C)(C)C)C(=O)O`, greater than 2 µM.
Then `CC[C@H](NC(=O)C1CC(Oc2cc(-c3ccccc3)nc3cc(OC)ccc23)C=C1C(=O)N[C@H](C(=O)N[C@H](C(=O)OC)C1CCCCC1)C(C)C)C(=O)O` (some centres undefined), with 0.523 µM; and `CCC[C@H](NC(=O)[C@@H]1C[C@@H](Oc2cc(-c3ccccc3)nc3cc(OC)ccc23)C=C1C(=O)N[C@H](C(=O)N[C@H](C(=O)OC)C1CCCCC1)C(C)C)C(=O)O`, with 0.102 µM; and `CC[C@H](NC(=O)C1CC(Oc2cc(-c3ccccc3)nc3cc(OC)ccc23)C=C1C(=O)N[C@H](C(=O)N[C@H](C(=O)NC)C1CCCCC1)C(C)(C)C)C(=O)O` (some centres undefined), with 0.28 µM.
As to `C=C[C@@H]1C[C@]1(NC(=O)[C@@H]1C[C@@H](Oc2cc(-c3ccccc3)nc3cc(OC)ccc23)C[C@H]1C(=O)N[C@H](C(=O)N[C@H](C(=O)NC)C1CCCCC1)C(C)(C)C)C(=O)O`, the affinity, expressed as Ki, was 0.016 µM.
Turning to `CCC[C@H](NC(=O)C1CC(Oc2cc(-c3ccccc3)nc3cc(OC)ccc23)C=C1C(=O)N[C@H](C(=O)N[C@H](C(=O)NC)C1CCCCC1)C(C)(C)C)C(=O)O` (some centres undefined), the Ki amounted to 0.067 µM.
Regarding `C=C[C@@H]1C[C@]1(NC(=O)[C@H]1C[C@H](Oc2cc(-c3ccccc3)nc3cc(OC)ccc23)C=C1C(=O)N[C@H](C(=O)N[C@H](C(=O)NC)C1CCCCC1)C(C)(C)C)C(=O)O`, affinity was put at a Ki of 0.023 µM.
As for `C=C[C@@H]1C[C@]1(NC(=O)C1CC(Oc2cc(-c3ccccc3)nc3cc(OC)ccc23)C=C1C(=O)N[C@H](C(=O)N[C@H](C(=O)OC)C1CCCCC1)C(C)(C)C)C(=O)OC(C)(C)C` (some centres undefined), the figure is greater than 2 µM; as for `C=C[C@@H]1C[C@]1(NC(=O)C1CC(Oc2cc(-c3ccccc3)nc3cc(OC)ccc23)C=C1C(=O)N[C@H](C(=O)N[C@H](C(=O)OC)C1CCCCC1)C(C)C)C(=O)O` (some centres undefined), 0.024 µM.
